We go through 15 compounds from ChEMBL document CHEMBL2424556, “Hybrid benzofuran-bisindole derivatives: new prototypes with promising anti-hyperlipidemic activities” (2013).

Holding throughout (format): functional
Assay [1] has as its system Rattus norvegicus. As to the kind of experiment: Antihyperlipidemic activity in Charles-Foster rat assessed as reversal of triton-induced increase in plasma triglyceride level at 100 mg/kg, po after 18 hrs relative to control. The method, boiled down: (§1)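 Male adult Charles Foster rats (200-225 g), 6 per group; triton WR-1339 400 mg/kg i.p. plus oral test agent in 0.2% gum acacia suspension, given together, diet withdrawn. After 18 h, retro-orbital EDTA blood was centrifuged 2500 g, 4 °C, 10 min; plasma was diluted 1:3 in saline and TC, PL and TG were assayed enzymatically (mg/dl). Mean ± SD; Student's t-test.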

Assay [2] deals with Rattus norvegicus. The experiment in a line: Antihyperlipidemic activity in Charles-Foster rat assessed as reversal of triton-induced increase in plasma total cholesterol level at 100 mg/kg, po after 18 hrs relative to triton-treated control. The method in brief:
as §1

The subject of assay [3] is Rattus norvegicus. As to the kind of experiment: Antihyperlipidemic activity in Charles-Foster rat assessed as post heparin lipolytic activity at 100 mg/kg, po after 18 hrs by spectrophotometric analysis relative to triton-treated control. The method, boiled down: (§2)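 Male adult Charles Foster rats (200-225 g), 6 per group. Triton WR-1339 400 mg/kg i.p.; test agent 100 mg/kg p.o. as gum acacia (0.2% w/v) suspension in water, given simultaneously, diet withdrawn; vehicle to control and triton groups. At 18 h under thiopentone (50 mg/kg), retro-orbital blood collected into EDTA and plasma separated. Post-heparin lipolytic activity read spectrophotometrically as nmol free fatty acid/h/ml plasma; mean ± SD; Student's t-test.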

The subject of assay [4] is Rattus norvegicus. As to the kind of experiment: Antihyperlipidemic activity in Charles-Foster rat assessed as post heparin lipolytic activity at 100 mg/kg, po after 18 hrs by spectrophotometric analysis relative to control. The method, boiled down: as §2
The test system of assay [5] is Rattus norvegicus. As to the kind of experiment: Antihyperlipidemic activity in Charles-Foster rat assessed as reversal of triton-induced increase in plasma triglyceride level at 100 mg/kg, po after 18 hrs relative to triton-treated control. The method, boiled down:
as §1

The test system of assay [6] is Rattus norvegicus. As to the kind of experiment: Antihyperlipidemic activity in Charles-Foster rat assessed as reversal of triton-induced increase in plasma phospholipid level at 100 mg/kg, po after 18 hrs relative to control. The method, boiled down:
as §1

Assay [7] concerns Rattus norvegicus. As to the kind of experiment: Antihyperlipidemic activity in Charles-Foster rat assessed as reversal of triton-induced increase in plasma phospholipid level at 100 mg/kg, po after 18 hrs relative to triton-treated control. The method in brief: as §1
The subject of assay [8] is Rattus norvegicus. The experiment in a line: Antihyperlipidemic activity in Charles-Foster rat assessed as reversal of triton-induced increase in plasma total cholesterol level at 100 mg/kg, po after 18 hrs relative to control. The method in brief:
as §1

In the case of `COc1ccc(C(=O)c2cc3cc(C(c4c[nH]c5ccc(OC)cc45)c4c[nH]c5ccc(OC)cc45)cc(Cl)c3o2)cc1`, the Activity in the assay on Rattus norvegicus [1] is 168.56 mg/dL; with Rattus norvegicus [2], -21%; in the assay with Rattus norvegicus [3], 15%; with Rattus norvegicus [4], 15.19 nmol/h/mL; in the assay with Rattus norvegicus [5], -22%; with Rattus norvegicus [6] it was 165.5 mg/dL. In addition, the Activity in the assay with Rattus norvegicus [7] is -20%; with Rattus norvegicus [8] it was 145.52 mg/dL.
Take `COc1ccc(C(=O)c2cc3cc(C(c4c[nH]c5ccccc45)c4c[nH]c5ccccc45)cc(C(C)(C)C)c3o2)cc1`: the Activity in the assay on Rattus norvegicus [1] was 198.82 mg/dL; in the assay on Rattus norvegicus [2], -7%; with Rattus norvegicus [3] it was 4%; in the assay on Rattus norvegicus [4], 13.73 nmol/h/mL; with Rattus norvegicus [5], -8%; in the assay with Rattus norvegicus [6], 190.32 mg/dL. Besides, the Activity in the assay with Rattus norvegicus [7] is -8%; with Rattus norvegicus [8], 171.31 mg/dL.
Take `Cc1ccc(C(=O)c2cc3cc(C(c4c[nH]c5ccccc45)c4c[nH]c5ccccc45)cc(C)c3o2)cc1`: the Activity in the assay with Rattus norvegicus [1] is 196.66 mg/dL; in the assay on Rattus norvegicus [2] it was -8%; with Rattus norvegicus [3], 8%; in the assay with Rattus norvegicus [4] it was 14.26 nmol/h/mL; with Rattus norvegicus [5] it was -9%; in the assay with Rattus norvegicus [6] it was 190.32 mg/dL. The values for the Activity in the assay with Rattus norvegicus [7] and in the assay with Rattus norvegicus [8] were -8% and 169.47 mg/dL, respectively.
As to `CCc1cc(C(c2c[nH]c3ccc([N+](=O)[O-])cc23)c2c[nH]c3ccc([N+](=O)[O-])cc23)cc2cc(C(=O)c3ccc(OC)cc3)oc12`, the Activity in the assay with Rattus norvegicus [1] was 207.46 mg/dL; with Rattus norvegicus [2], -4%; in the assay with Rattus norvegicus [3] it was 2%; with Rattus norvegicus [4], 13.47 nmol/h/mL; in the assay on Rattus norvegicus [5], -4%; in the assay on Rattus norvegicus [6], 194.46 mg/dL. Besides, the Activity is -6% in the assay with Rattus norvegicus [7] and 176.84 mg/dL in the assay with Rattus norvegicus [8].
As to `CC(C)c1cc(C(c2c[nH]c3ccccc23)c2c[nH]c3ccccc23)cc2cc(C(=O)c3ccc(C#N)cc3)oc12`, the Activity in the assay on Rattus norvegicus [1] was 193.81 mg/dL; with Rattus norvegicus [2] it was -9%; in the assay on Rattus norvegicus [3], 4%; in the assay on Rattus norvegicus [4], 13.75 nmol/h/mL; in the assay with Rattus norvegicus [5] it was -10%; with Rattus norvegicus [6], 186.19 mg/dL. Moreover, the values for the Activity with Rattus norvegicus [7] and in the assay with Rattus norvegicus [8] were -10% and 167.63 mg/dL, respectively.
For the compound `CC(C)c1cc(C(c2c[nH]c3ccccc23)c2c[nH]c3ccccc23)cc2cc(C(=O)c3ccc(Cl)cc3)oc12`, the Activity is 194.4 mg/dL with Rattus norvegicus [1]; -12% in the assay with Rattus norvegicus [2]; 4% with Rattus norvegicus [3]; 13.77 nmol/h/mL in the assay with Rattus norvegicus [4]; -10% with Rattus norvegicus [5]; 186.19 mg/dL with Rattus norvegicus [6]. Also, the Activity in the assay with Rattus norvegicus [7] was -10%; in the assay with Rattus norvegicus [8], 162.1 mg/dL.
Turning to `COc1ccc(C(=O)c2cc3cc(C(c4c[nH]c5ccccc45)c4c[nH]c5ccccc45)cc(C)c3o2)cc1`, the Activity was 194.49 mg/dL with Rattus norvegicus [1]; -12% in the assay on Rattus norvegicus [2]; 4% in the assay with Rattus norvegicus [3]; 13.71 nmol/h/mL in the assay with Rattus norvegicus [4]; -10% in the assay with Rattus norvegicus [5]; 184.12 mg/dL with Rattus norvegicus [6]. Besides, the Activity is -11% in the assay with Rattus norvegicus [7] and 162.1 mg/dL in the assay with Rattus norvegicus [8].
Turning to `COc1ccc(C(=O)c2cc3cc(C(c4c[nH]c5ccccc45)c4c[nH]c5ccccc45)cc(C(C)C)c3o2)cc1`, the Activity in the assay with Rattus norvegicus [1] was 181.53 mg/dL; in the assay with Rattus norvegicus [2] it was -17%; in the assay with Rattus norvegicus [3], 12%; in the assay on Rattus norvegicus [4] it was 14.79 nmol/h/mL; in the assay on Rattus norvegicus [5], -16%; in the assay on Rattus norvegicus [6], 175.84 mg/dL. The values for the Activity in the assay on Rattus norvegicus [7] and with Rattus norvegicus [8] were -15% and 152.89 mg/dL, respectively.
As to `Cc1cc(C(c2c[nH]c3ccccc23)c2c[nH]c3ccccc23)cc2cc(C(=O)c3ccc(C#N)cc3)oc12`, the Activity is 200.98 mg/dL with Rattus norvegicus [1]; -7% in the assay on Rattus norvegicus [2]; 5% in the assay with Rattus norvegicus [3]; 13.87 nmol/h/mL with Rattus norvegicus [4]; -7% in the assay on Rattus norvegicus [5]; 190.11 mg/dL in the assay with Rattus norvegicus [6]. The results for the Activity in the assay with Rattus norvegicus [7] and with Rattus norvegicus [8] were -8% and 171.25 mg/dL, respectively.
`Cc1cc(C(c2c[nH]c3ccccc23)c2c[nH]c3ccccc23)cc2cc(C(=O)c3ccc(Cl)cc3)oc12`: the Activity was 192.33 mg/dL in the assay on Rattus norvegicus [1]; -11% in the assay with Rattus norvegicus [2]; 9% with Rattus norvegicus [3]; 14.39 nmol/h/mL in the assay with Rattus norvegicus [4]; -11% in the assay with Rattus norvegicus [5]; 186.19 mg/dL with Rattus norvegicus [6]. For the same compound, the Activity in the assay on Rattus norvegicus [7] is -10%; in the assay with Rattus norvegicus [8], 163.94 mg/dL.
For the compound `CC(C)(C)c1cc(C(c2c[nH]c3ccccc23)c2c[nH]c3ccccc23)cc2cc(C(=O)c3ccc(Cl)cc3)oc12`, the Activity was 194.49 mg/dL in the assay on Rattus norvegicus [1]; -10% with Rattus norvegicus [2]; 9% with Rattus norvegicus [3]; 14.37 nmol/h/mL with Rattus norvegicus [4]; -10% with Rattus norvegicus [5]; 187.91 mg/dL in the assay with Rattus norvegicus [6]. The Activity with Rattus norvegicus [7] was -9%; in the assay with Rattus norvegicus [8], 165.78 mg/dL.
Turning to `CCc1cc(C(c2c[nH]c3ccccc23)c2c[nH]c3ccccc23)cc2cc(C(=O)c3ccc(OC)cc3)oc12`, the Activity with Rattus norvegicus [1] is 196.66 mg/dL; with Rattus norvegicus [2] it was -8%; with Rattus norvegicus [3], 8%; with Rattus norvegicus [4], 14.26 nmol/h/mL; in the assay with Rattus norvegicus [5], -9%; with Rattus norvegicus [6] it was 190.32 mg/dL. The Activity in the assay on Rattus norvegicus [7] was -8%; in the assay on Rattus norvegicus [8] it was 169.47 mg/dL.
For `CCc1cc(C(c2c[nH]c3ccccc23)c2c[nH]c3ccccc23)cc2cc(C(=O)c3ccc(Cl)cc3)oc12`, the Activity with Rattus norvegicus [1] is 170.72 mg/dL; with Rattus norvegicus [2] it was -20%; in the assay with Rattus norvegicus [3] it was 14%; with Rattus norvegicus [4], 15.05 nmol/h/mL; in the assay on Rattus norvegicus [5] it was -21%; in the assay with Rattus norvegicus [6], 163.43 mg/dL. For the same compound, the Activity in the assay on Rattus norvegicus [7] is -21%; in the assay on Rattus norvegicus [8], 147.36 mg/dL.
As for `COc1ccc(C(=O)c2cc3cc(C(c4c[nH]c5ccc([N+](=O)[O-])cc45)c4c[nH]c5ccc([N+](=O)[O-])cc45)cc(C(C)C)c3o2)cc1`, the Activity is 193.81 mg/dL in the assay with Rattus norvegicus [1]; -9% in the assay on Rattus norvegicus [2]; 4% in the assay on Rattus norvegicus [3]; 13.75 nmol/h/mL with Rattus norvegicus [4]; -10% in the assay with Rattus norvegicus [5]; 186.19 mg/dL with Rattus norvegicus [6]. The Activity was -10% in the assay on Rattus norvegicus [7] and 167.63 mg/dL in the assay with Rattus norvegicus [8].
In the case of `CCCc1cc(C(c2c[nH]c3ccc(O)cc23)c2c[nH]c3ccc(O)cc23)cc2cc(C(=O)c3ccc(OC)cc3)oc12`, the Activity in the assay with Rattus norvegicus [1] was 172.88 mg/dL; in the assay with Rattus norvegicus [2], -22%; in the assay on Rattus norvegicus [3] it was 15%; with Rattus norvegicus [4] it was 15.19 nmol/h/mL; in the assay with Rattus norvegicus [5], -20%; with Rattus norvegicus [6], 161.36 mg/dL. The Activity was -22% in the assay with Rattus norvegicus [7] and 143.68 mg/dL in the assay on Rattus norvegicus [8].
